CHO parental Ca: counter-screen: ATP calcium response change in parental CHO cells | inhibition, % at 5.6 µM | parental CHO-K1, ATP-induced calcium, Fluo-8 fluorescence | 330,000 compounds, 0.63% hits;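 active = inhibition above that plate's mean sample inhibition plus 3 SD, cut at about 26% in these data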
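Assay system: parental CHO cells; Read-out basis: percent inhibition of ATP-evoked calcium rise, normalized to controls; Benchmarks: ATP and no-ATP DMSO wells; Compound dosing: single nominal dose of 5.6 µM per compound; Signal: Fluo-8 calcium dye fluorescence; Also added: ATP as calcium-mobilizing challenge; Repeats: singlicate.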
MPTP inh: inhibitors of mitochondrial permeability transition pore | isolated mouse mitochondria, Ca2+ swelling absorbance, 30 min | inhibition, % at 10 µM | 360,000 compounds, 1.4% hits | AID 602449;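 active = inhibition of 50% or more, scaled per plate between neutral and stimulator controls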
GPR7 antagonist: blocks human GPR7 receptor signaling | GPR7-expressing cells, fluorescence antagonist assay | P48145 | inhibition, % at 4.4 µM | AID 1861 | 290,000 compounds, 1.1% hits; in the data active = inhibition above about 16%, passing the limit was not always enough;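 note: cells stimulated with the agonist NPW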
OX1R antag-1: human HCRTR1 antagonism; CHO/OX1R cells, Fluo-8 calcium fluorescence, orexin A; inhibition, % at 5 µM; 330,000 compounds, 0.43% hits; O43613;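 active = inhibition above its plate's threshold, mean inhibition of all tested compounds on the plate plus 3 SD, cut at about 37% in these data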
Target sequence (O43613 whole entry, looked up): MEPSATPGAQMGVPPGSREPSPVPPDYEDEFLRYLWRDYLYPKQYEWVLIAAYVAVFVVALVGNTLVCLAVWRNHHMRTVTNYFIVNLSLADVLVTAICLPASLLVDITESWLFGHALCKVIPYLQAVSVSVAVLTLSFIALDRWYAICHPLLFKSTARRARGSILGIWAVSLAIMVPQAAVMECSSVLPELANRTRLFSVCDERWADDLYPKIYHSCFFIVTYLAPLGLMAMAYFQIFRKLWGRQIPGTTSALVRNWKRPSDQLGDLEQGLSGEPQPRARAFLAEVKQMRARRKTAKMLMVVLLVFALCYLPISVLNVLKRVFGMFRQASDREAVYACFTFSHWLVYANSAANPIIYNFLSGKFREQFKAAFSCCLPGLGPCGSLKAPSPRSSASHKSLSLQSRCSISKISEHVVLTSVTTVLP
OX1R antag-2: OX1R (human) antagonism | O43613 | inhibition, % at 6.6 µM | 330,000 compounds, 1.8% hits | AID 485270 | OX1R-expressing cells, FRET antagonist read-out; in the data active = inhibition mostly above about 38%, no sharp cut-off; inactive = mostly below about 40%
A number is an active result; 0 = inactive; - = not tested or not shown. Only some compounds are listed: those with a hit (about 3.8% of all), similar ones and a draw of the others.

SMILES	CHO parental Ca	MPTP inh	GPR7 antagonist	OX1R antag-1	OX1R antag-2
CN(C)c1ccc(/C=C2\SC(=S)N(Nc3ncc(C(F)(F)F)cc3Cl)C2=O)cc1	76	0	0	100	0
O=C(c1ccco1)N1CCN(c2c([N+](=O)[O-])nn(-c3ccc(Cl)cc3)[n+]2[O-])CC1	0	0	0	0	42
Cc1cc(C)cc(OCC(=O)OCC(=O)c2ccc3c(c2)NC(=O)CO3)c1	38	0	0	0	0
O=[N+]([O-])c1cccc(/C=N/n2cnnc2)c1O	0	0	0	0	0
O=C(N/C=C\n1cnc2cc(C(F)(F)F)ccc21)c1ccc([N+](=O)[O-])cc1	0	0	0	0	0
COc1ccc(CNC(=O)c2csc(Cc3ccccc3)n2)cc1	0	0	0	0	0
Cc1ccc(NC(=O)c2cc3c(s2)CCCC3)cc1S(=O)(=O)Nc1ccccc1Cl	0	0	0	0	70
O=C(Nc1ccc(Br)cn1)C1CCCN1S(=O)(=O)c1ccccc1 (stereo not given)	0	0	0	0	49.4
COc1ccc(CCNC(=O)c2nnn(CC(=O)Nc3cccc(F)c3)c2N)cc1OC	0	0	0	0	0
CC[C@]12c3[nH]c4ccccc4c3CCN1C(=O)C(CC(=O)NCCCn1ccnc1)C[C@@H]2C(=O)N1CCN(C(=O)c2ccco2)CC1 (stereo not given in full)	0	0	-	0	0
CCCNC(=O)C1(C)CCN(C(=O)c2ccccc2OC)C1 (stereo not given)	-	0	-	-	-
COc1cccc(NC(=O)N(C)C[C@H]2OCc3cnnn3CCCC(=O)N([C@H](C)CO)C[C@@H]2C)c1	-	0	-	-	-
O=C(CN1C(=O)c2cccc3cccc(c23)C1=O)NCCCO	0	0	0	0	57
CC(=O)Nc1ccc(N=Cc2c(O)c(C(=O)Nc3ccccc3)cc3ccccc23)cc1	31	-	0	0	0
O=C(Nc1ccc(Cl)c([N+](=O)[O-])c1)c1ccc(NCCCN2CCOCC2)c([N+](=O)[O-])c1	42	0	0	0	0
NS(=O)(=O)c1ccc(NNC(=O)c2ccc(Br)o2)c([N+](=O)[O-])c1	0	0	-	0	58
COC(=O)c1ccccc1S(=O)(=O)N(Cc1ccco1)Cc1cc2cc(OC)ccc2[nH]c1=O	0	0	0	0	41
CCOc1ccccc1N(CC(=O)Nc1ccc(OC)cc1OC)S(=O)(=O)c1ccccc1	0	0	0	0	50
CCOc1ccccc1N1C(=O)CN(Cc2ccc(OC)c(OC)c2)C1=S	0	0	0	0	56
S=C(NCc1cccnc1)Nc1cccc(Cl)c1	0	0	0	0	0
CC(=O)Nc1cccc(C(=O)/C=C/c2ccc(Br)cc2)c1	0	0	20	0	0
O=C(N/C(=C/c1ccc([N+](=O)[O-])cc1)C(=O)N1CCOCC1)c1ccco1	0	0	0	0	74
COC(=O)[C@]1(Cc2ccccc2)N[C@H](CN(C)C(=O)Nc2ccc(Cl)cc2)[C@@H]2C(=O)N(C)C(=O)[C@@H]21	0	0	-	0	0
O=C(O)c1ccc(/C=C2\SC(=S)N(NC(=O)c3ccccc3[N+](=O)[O-])C2=O)cc1	-	0	0	-	-
Cc1nn(Cc2c(Cl)cccc2Cl)c(C)c1NC(=O)c1cc(C(C)C)on1	91	0	0	89	0
SMILES	CHO parental Ca	MPTP inh	GPR7 antagonist	OX1R antag-1	OX1R antag-2
COc1ccc(NS(=O)(=O)c2ccc(C(=O)N3CCN(c4ccc(F)cc4)CC3)cc2)cc1	27	0	-	0	0
O=C(Nc1ccc(Cl)cn1)C1CCCN1S(=O)(=O)c1ccccc1 (stereo not given)	0	0	0	0	69.5
Cc1cc2nc(C(C)(C)C)c(CC3CCCCC3)n2c(C)c1Br	-	0	-	-	-
CC12CCC(C/C1=N\OC(=O)c1c(F)cccc1F)C2(C)C (stereo not given)	0	0	0	0	0
Cc1ccc(Nc2nc(-c3cccnc3)cs2)cc1C	0	0	0	0	58
CN=C1SC(CC(=O)NCCc2ccc(OC)c(OC)c2)C(=O)N1C (stereo not given)	101	0	0	104	0
COc1cc2ccccc2cc1C(=O)Nc1nccs1	0	0	0	0	64
CCn1c(SCC(=O)Nc2ccccc2C(=O)OC)nnc1-c1ccc(N)cc1	0	0	0	0	0
Cc1c(NC(=O)/C(C#N)=C/c2ccc(-c3cccc(Cl)c3)o2)c(=O)n(-c2ccccc2)n1C	0	0	0	0	75
COc1ccc(NC(=O)CSc2nc3sc(C)cc3c(=O)n2C)cc1	0	0	0	0	0
COc1ccc(OCc2cc(C(=O)N3CCC(c4ccccc4)CC3)no2)c(Cl)c1	0	0	0	0	0
O=C(NCc1cccnc1)Nc1cccc(Cl)c1	0	0	0	0	0
O=C(CN(C(=O)c1csnn1)c1ccccc1Cl)NC1CCCC1	0	0	0	0	0
NC1=C(c2ccccc2)C(=O)NC1=O	0	0	0	0	40
CCCCC[C@@H](C)N1C[C@H](COCc2ccccc2)Oc2cc(N3CC[C@H](O)C3)ccc2S1(=O)=O	-	0	-	-	-
Cc1c(NC(=O)CCCN2C(=O)c3cccc4cccc(c34)C2=O)c(=O)n(-c2ccccc2)n1C	0	0	0	0	42
CN(C)CCN1C(=O)C(O)=C(C(=O)c2cc3ccccc3o2)C1c1ccccn1 (stereo not given)	0	-	0	0	49
COc1ccccc1OCC(=O)Nc1ccncc1	0	0	0	0	0
COc1cc2ccccc2cc1C(=O)Nc1cc(C)ccn1	0	0	0	0	53
S=c1[nH]cc(-c2ccc(Cl)cc2)n1Cc1ccccc1	92.9	0	0	0	0
CC(NC(=O)CCc1nnc(CCCc2ccccc2)o1)c1ccccc1 (stereo not given)	0	0	0	0	0
CN(CC(=O)NCCc1ccc(S(N)(=O)=O)cc1)CC(=O)Nc1ccccc1C(F)(F)F	0	0	-	0	0
C/C(N)=C(/C#N)C(=O)COC(=O)c1ccc(C#N)cc1	0	0	0	0	0
O=C(NCc1cccnc1)c1csc([C@@H]2C[C@H](O)[C@@H](CO)O2)n1	-	0	-	-	-
O=C(NCCN1CCC(n2c(=O)[nH]c3ccccc32)CC1)c1cccc(F)c1	-	0	-	-	-
SMILES	CHO parental Ca	MPTP inh	GPR7 antagonist	OX1R antag-1	OX1R antag-2
CCS(=O)(=O)N1CCC(C(=O)OCC(=O)c2ccc(Br)cc2)CC1	50	0	0	0	0
O=C(NCCSc1c(-c2ccccc2)[nH]c2ccccc12)c1cc2ccccc2oc1=O	0	0	0	0	56.0
CCCCN(CCCC)CC(O)COc1ccccc1C(=O)Nc1ccccc1 (stereo not given)	0	0	20	0	0
CC(Oc1ccc(Br)cc1)C(=O)Nc1ccc(S(=O)(=O)N(C)C2CCN(C)CC2)cc1 (stereo not given)	51	0	-	0	0
COc1cccc(C2c3[nH]c4ccccc4c3C[C@H]3C(=O)N(c4ccccc4C(=O)NCCCN4CCOCC4)C(=O)N23)c1 (stereo not given in full)	0	0	0	0	0
O=C(N1CCCCC1)N1CCN(S(=O)(=O)c2cccc([N+](=O)[O-])c2)CC1	0	0	0	0	0
Cc1ccc(NC(=O)CSc2cccc[n+]2[O-])c([N+](=O)[O-])c1	0	0	0	0	69
Cn1cc(C(=O)c2cccc(Cl)c2)cc1C#N	0	0	0	0	0

Assay outcomes (PubChem)
